# Experimental data published in ChEMBL document CHEMBL1152649, “Synthesis, cytotoxicity and human telomerase inhibition activities of a series of 1,2-heteroannelated anthraquinones and anthra[1,2-d]imidazole-6,11-dione homologues” (2009).
# Active and inactive are the calls of the source. The calls are words filed in the database; no cut-off is given here.
# Tests used:
# [1] = system: NCI-H322M; assay: Antiproliferative activity against human NCI-H322M cells assessed as cell growth at 10 uM; assay type: functional; details: read-out: Activity
# In short: (§1)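 NCI 60 cell line panel, single-dose screen (10^-5 M) run by the developmental therapeutics program protocol. Results are given as growth percent of treated cells relative to untreated control cells for each line.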
# [2] = system: OVCAR-8; assay: Antiproliferative activity against human OVCAR8 cells assessed as cell growth at 10 uM; assay type: functional; details: read-out: Activity; in short: as §1
# [3] = biological target: Telomerase reverse transcriptase (Homo sapiens) (UniProt O14746); assay: Inhibition of telomerase in human H1299 cells up to 100 uM by TRAP assay; assay type: cell-based
# In short: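 PCR-based telomeric repeat amplification protocol (TRAP). The telomerase source was total lysate of H1299 lung cancer cells, with protein measured against BSA standards. Controls were extract without inhibitor and RNase A-treated extract.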
# [4] = system: U-251; assay: Antiproliferative activity against human U251 cells assessed as cell growth at 10 uM; assay type: functional; details: read-out: Activity
# In short: (§2)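 NCI 60 cell line panel, single dose (10^-5 M), run per the Developmental Therapeutics Program protocol (one dose mean graph). Each result is the growth percentage of treated cells relative to untreated control cells.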
# [5] = system: SNB-19; assay: Antiproliferative activity against human SNB19 cells assessed as cell growth at 10 uM; assay type: functional; details: read-out: Activity; in short: as §1
# [6] = system: HOP-62; assay: Antiproliferative activity against human HOP62 cells assessed as cell growth at 10 uM; assay type: functional; details: read-out: Activity; in short: as §1
# [7] = system: MCF7; assay: Antiproliferative activity against human MCF7 cells assessed as cell growth at 10 uM; assay type: functional; details: read-out: Activity; in short: as §1
# [8] = system: HL-60(TB); assay: Antiproliferative activity against human HL-60(TB) cells assessed as cell growth at 10 uM; assay type: functional; details: read-out: Activity
# In short: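 NCI Developmental Therapeutics Program 60-cell-line one-dose screen at 10^-5 M. Readout is growth percentage of treated cells relative to untreated control cells.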
# [9] = system: OVCAR-3; assay: Antiproliferative activity against human OVCAR-3 cells assessed as cell growth at 10 uM; assay type: functional; details: read-out: Activity; in short: as §1
# [10] = system: OVCAR-5; assay: Antiproliferative activity against human OVCAR5 cells assessed as cell growth at 10 uM; assay type: functional; details: read-out: Activity; in short: as §1
# [11] = system: COLO 205; assay: Antiproliferative activity against human COLO205 cells assessed as cell growth at 10 uM; assay type: functional; details: read-out: Activity; in short: as §1
# [12] = system: HT-29; assay: Antiproliferative activity against human HT-29 cells assessed as cell growth at 10 uM; assay type: functional; details: read-out: Activity; in short: as §1
# [13] = system: T47D; assay: Antiproliferative activity against human T47D cells assessed as cell growth at 10 uM; assay type: functional; details: read-out: Activity; in short: as §2
# [14] = system: PC-3; assay: Antiproliferative activity against human PC3 cells assessed as cell growth at 10 uM; assay type: functional; details: read-out: Activity; in short: as §1
# [15] = Cytotoxicity against human H1299 cells at 10 uM after 48 hrs by MTT assay; assay type: functional; details: NCI-H1299, 48 h
# In short: (§3)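 H1299 non-small cell lung cancer cells were grown in RPMI 1640 with 10% FBS, penicillin and streptomycin at 37 °C under 5% CO2. About 2 × 10³ cells per well were seeded and left 24 h. Compounds were dissolved fresh in DMSO, diluted into complete medium and applied for 48 h. MTT was then added for 4 h at 37 °C, followed by lysis buffer (20% SDS, 50% DMF) for 16 h, and absorbance was read at 550 nm.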
# [16] = system: NCI/ADR-RES; assay: Antiproliferative activity against human NCI/ADR-RES cells assessed as cell growth at 10 uM; assay type: functional; details: read-out: Activity; in short: as §1
# [17] = Cytotoxicity against human H1299 cells at 1 uM after 48 hrs by MTT assay; assay type: functional; details: NCI-H1299, 48 h; in short: as §3
# [18] = Antiproliferative activity against human Hs 578T cells assessed as cell growth at 10 uM; assay type: functional; details: read-out: Activity; in short: as §1
# [19] = system: A498; assay: Antiproliferative activity against human A498 cells assessed as cell growth at 10 uM; assay type: functional; details: read-out: Activity; in short: as §1
# [20] = system: 786-0; assay: Antiproliferative activity against human 786-0 cells assessed as cell growth at 10 uM; assay type: functional; details: read-out: Activity; in short: as §1
# [21] = system: HOP-92; assay: Antiproliferative activity against human HOP92 cells assessed as cell growth at 10 uM; assay type: functional; details: read-out: Activity; in short: as §1
# [22] = system: NCI-H23; assay: Antiproliferative activity against human NCI-H23 cells assessed as cell growth at 10 uM; assay type: functional; details: read-out: Activity; in short: as §1
# [23] = system: SK-MEL-2; assay: Antiproliferative activity against human SK-MEL-2 cells assessed as cell growth at 10 uM; assay type: functional; details: read-out: Activity; in short: as §1
# [24] = biological target: Telomerase reverse transcriptase (Homo sapiens) (UniProt O14746); assay: Inhibition of TERT in human H1299 cells assessed as residual transcriptional activity at 100 uM after 24 hrs by SEAP reporter gene assay; values are per cent of control
# [25] = system: CCRF-CEM; assay: Antiproliferative activity against human CCRF-CEM cells assessed as cell growth at 10 uM; assay type: functional; details: read-out: Activity; in short: as §1
# [26] = system: NCI-H226; assay: Antiproliferative activity against human NCI-H226 cells assessed as cell growth at 10 uM; assay type: functional; details: read-out: Activity; in short: as §1
# [27] = system: K562; assay: Antiproliferative activity against human K562 cells assessed as cell growth at 10 uM; assay type: functional; details: read-out: Activity; in short: as §1
# [28] = system: A549; assay: Antiproliferative activity against human A549 cells assessed as cell growth at 10 uM; assay type: functional; details: read-out: Activity; in short: as §1
# [29] = system: SR; assay: Antiproliferative activity against human SR cells assessed as cell growth at 10 uM; assay type: functional; details: read-out: Activity; in short: as §2
# [30] = system: SK-MEL-5; assay: Antiproliferative activity against human SK-MEL-5 cells assessed as cell growth at 10 uM; assay type: functional; details: read-out: Activity; in short: as §1
# [31] = Cytotoxicity against human H1299 cells at 100 uM after 48 hrs by MTT assay; assay type: functional; details: NCI-H1299, 48 h; in short: as §3
# [32] = Antiproliferative activity against human RPMI8266 cells assessed as cell growth at 10 uM; assay type: functional; details: read-out: Activity; in short: as §1
# [33] = system: M14; assay: Antiproliferative activity against human M14 cells assessed as cell growth at 10 uM; assay type: functional; details: read-out: Activity; in short: as §1
# [34] = system: NCI-H460; assay: Antiproliferative activity against human NCI-H460 cells assessed as cell growth at 10 uM; assay type: functional; details: read-out: Activity; in short: as §1
# [35] = system: SK-OV-3; assay: Antiproliferative activity against human SKOV3 cells assessed as cell growth at 10 uM; assay type: functional; details: read-out: Activity; in short: as §1
# [36] = system: SF-295; assay: Antiproliferative activity against human SF295 cells assessed as cell growth at 10 uM; assay type: functional; details: read-out: Activity; in short: as §1
# [37] = system: HCC 2998; assay: Antiproliferative activity against human HCC2998 cells assessed as cell growth at 10 uM; assay type: functional; details: read-out: Activity; in short: as §1
# [38] = biological target: Telomerase reverse transcriptase (Homo sapiens) (UniProt O14746); assay: Inhibition of TERT in human H1299 cells assessed as residual transcriptional activity at 1 uM after 24 hrs by SEAP reporter gene assay; values are per cent of control
# [39] = system: SN12C; assay: Antiproliferative activity against human SN12C cells assessed as cell growth at 10 uM; assay type: functional; details: read-out: Activity; in short: as §1
# [40] = system: EKVX; assay: Antiproliferative activity against human EKVX cells assessed as cell growth at 10 uM; assay type: functional; details: read-out: Activity; in short: as §1
# [41] = system: DU-145; assay: Antiproliferative activity against human DU145 cells assessed as cell growth at 10 uM; assay type: functional; details: read-out: Activity; in short: as §1
# [42] = system: SK-MEL-28; assay: Antiproliferative activity against human SK-MEL-28 cells assessed as cell growth at 10 uM; assay type: functional; details: read-out: Activity; in short: as §1
# [43] = system: UACC-257; assay: Antiproliferative activity against human UACC257 cells assessed as cell growth at 10 uM; assay type: functional; details: read-out: Activity; in short: as §2
# Chain of Telomerase reverse transcriptase (Homo sapiens) (O14746 whole entry): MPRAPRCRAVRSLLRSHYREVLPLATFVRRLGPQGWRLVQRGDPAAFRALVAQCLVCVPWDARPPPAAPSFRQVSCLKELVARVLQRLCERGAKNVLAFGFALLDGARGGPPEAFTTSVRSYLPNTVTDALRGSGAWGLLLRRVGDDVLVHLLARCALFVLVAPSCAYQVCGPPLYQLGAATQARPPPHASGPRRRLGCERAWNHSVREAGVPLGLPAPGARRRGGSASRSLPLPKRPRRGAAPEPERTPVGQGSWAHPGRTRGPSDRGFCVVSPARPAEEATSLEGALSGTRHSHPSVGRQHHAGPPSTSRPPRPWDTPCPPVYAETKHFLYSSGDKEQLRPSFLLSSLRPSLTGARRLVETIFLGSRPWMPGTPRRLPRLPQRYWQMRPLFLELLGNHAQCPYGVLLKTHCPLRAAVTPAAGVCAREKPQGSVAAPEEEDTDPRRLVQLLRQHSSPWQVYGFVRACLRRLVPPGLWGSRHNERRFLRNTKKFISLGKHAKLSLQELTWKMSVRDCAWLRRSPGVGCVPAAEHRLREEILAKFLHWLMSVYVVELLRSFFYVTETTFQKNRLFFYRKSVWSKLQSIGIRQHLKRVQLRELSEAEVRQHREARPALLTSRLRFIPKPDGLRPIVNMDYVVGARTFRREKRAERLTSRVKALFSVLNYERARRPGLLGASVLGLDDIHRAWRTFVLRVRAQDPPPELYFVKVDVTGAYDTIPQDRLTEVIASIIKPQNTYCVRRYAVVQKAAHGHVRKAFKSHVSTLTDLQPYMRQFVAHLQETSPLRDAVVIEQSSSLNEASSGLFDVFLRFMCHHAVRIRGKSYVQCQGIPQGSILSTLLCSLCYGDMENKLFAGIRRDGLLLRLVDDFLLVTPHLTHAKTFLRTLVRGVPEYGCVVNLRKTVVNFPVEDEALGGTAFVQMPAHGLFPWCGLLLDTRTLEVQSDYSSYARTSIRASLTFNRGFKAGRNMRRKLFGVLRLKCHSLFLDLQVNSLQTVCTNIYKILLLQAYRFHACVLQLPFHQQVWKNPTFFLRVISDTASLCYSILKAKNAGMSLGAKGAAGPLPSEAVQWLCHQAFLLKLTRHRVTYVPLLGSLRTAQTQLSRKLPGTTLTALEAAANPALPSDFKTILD
smiles,measurement,setting,value
O=C1c2ccccc2C(=O)c2c1ccc1nc(-c3ccc4c(c3)OCO4)[nH]c21,growth at 10 µM,[1],150%
same,growth at 10 µM,[2],96.5%
same,inhibition,[3],inactive
same,growth at 10 µM,[4],111%
same,growth at 10 µM,[5],121%
same,growth at 10 µM,[6],114%
same,growth at 10 µM,[7],46.5%
same,growth at 10 µM,[8],127%
same,growth at 10 µM,[9],107%
same,growth at 10 µM,[10],111%
same,growth at 10 µM,[11],126%
same,growth at 10 µM,[12],95.8%
same,growth at 10 µM,[13],107%
same,growth at 10 µM,[14],107%
same,viability at 10 µM,[15],67%
same,growth at 10 µM,[16],105%
same,viability at 1 µM,[17],79%
same,growth at 10 µM,[18],106%
same,growth at 10 µM,[19],91.7%
same,growth at 10 µM,[20],107%
same,growth at 10 µM,[21],65.3%
same,growth at 10 µM,[22],94.3%
same,growth at 10 µM,[23],41.5%
same,residual activity,[24],34%
same,growth at 10 µM,[25],99.6%
same,growth at 10 µM,[26],97%
same,growth at 10 µM,[27],80.6%
same,growth at 10 µM,[28],102%
same,growth at 10 µM,[29],91.7%
same,growth at 10 µM,[30],98.7%
same,viability at 100 µM,[31],40%
same,growth at 10 µM,[32],96.2%
same,growth at 10 µM,[33],120%
same,growth at 10 µM,[34],109%
same,growth at 10 µM,[35],139%
same,growth at 10 µM,[36],115%
same,growth at 10 µM,[37],85.7%
same,residual activity,[38],61%
same,growth at 10 µM,[39],101%
same,growth at 10 µM,[40],94.2%
same,growth at 10 µM,[41],107%
same,growth at 10 µM,[42],116%
same,growth at 10 µM,[43],117%
